In the library only some 5.4% were active in any assay of this set; here they are far more common.
EphB4 ephrin blk – EphB4-ephrin-B2 interaction antagonism; EphB4 LBD / TNYL-RAW-Alexa532 peptide, fluorescence polarization; inhibition, % at 7 µM; 97,000 compounds, 0.15% hits; P54760;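 active = inhibition above the screen-wide mean inhibition plus 3 SD, cut at about 15% in these data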
HIV Rev-RRE inh – inhibitors of HIV-1 Rev-RRE RNA interaction; P05866; Rev peptide-RRE RNA binding, FRET; inhibition, % at 8 µM; 97,000 compounds, 0.79% hits; AID 704;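 active = inhibition above the screen-wide mean plus 3 SD, cut at about 35% in these data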
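Assay system: Rev peptide and RRE RNA, both fluorescently labelled; times: 5 min preincubation and 15 min binding, 25 °C; detection: FRET, ex 480 nm, em 540 and 671 nm; read-out basis: % inhibition from 671/540 nm acceptor-to-donor ratio, scaled between controls; benchmarks: DMSO low control, neomycin B high control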
hDAT+cocaine – modulates human dopamine transporter uptake under cocaine; AID 449768; B-score at 10 µM; LLC-PK1 hDAT cells, [14C]-dopamine uptake with cocaine IC80; actives deviate in either direction; 110,000 compounds, 1.3% hits; Q01959;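 active = Z score or B-score, a plate-position-corrected score, falls beyond the plate's 99.7% confidence bounds, in either direction; inactive = both scores lie inside the 99.7% bounds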
Cav3 T inh – human Cav3.2 channel inhibition, primary screen | Cav3.2-expressing cells, Fluo-4 calcium fluorescence FDSS; active compounds read low | B-score at 10 µM | 100,000 compounds, 4% hits | O95180;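 active = single-dose well whose peak fluorescence ratio is a statistical outlier from its plate by either plate-standardised score or position-corrected B-score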
A number is an active result; - = inactive; . = no result given; [ ] = another dose, or the depositor's remark.

SMILES	EphB4 ephrin blk	HIV Rev-RRE inh	hDAT+cocaine	Cav3 T inh
Cc1oc(C)c2c(=O)ccc3c(c12)OC(N)=C(C#N)C3c1ccc(F)cc1 (stereo unspecified)	.	.	-	-3.3
CC(Sc1nnc(-c2ccc(Cl)cc2Cl)n1Cc1ccccc1)C(=O)Nc1nccs1 (stereo unspecified)	-	-	-	-8.2
CCc1ccc(-c2cc(C(=O)Nc3c(C)n(C)n(-c4ccccc4)c3=O)c3ccccc3n2)s1	-	-	-	-4.3
Cc1ccc(C(c2nnnn2CC2CCCO2)N2CCN(c3cccc(C)c3C)CC2)cc1 (stereo unspecified)	-	-	-	.
O=[N+]([O-])c1nn(-c2ccc3c(c2)OCCO3)n(O)c1=NCc1ccccc1Cl	-	-	14	-
COc1ccc(-c2c3c(=O)n(C)c(=O)n(C)c3cn2Cc2cccnc2)cc1	-	-	-8.7	-
COc1ccc(S(=O)(=O)Nc2cccc(NC(C)=O)c2)cc1	-	-	-	-
CC(C)(C)[C@H]1C=C(C(=O)NC2CC2)O[C@@H](OCc2ccc(CO)cc2)C1	.	.	-	-
N#Cc1cccc(NC(=O)CSc2ccc3c4c(cccc24)C(=O)c2ccccc2-3)c1	-	115[fluorescence artefact?]	-	-5.6
COc1ccccc1C1C=C(c2ccc(C)cc2)Nc2nnnn21 (stereo unspecified)	-	-	-	-
Cc1ccc(N(CC(O)CON=C2c3ccccc3-c3ccccc32)S(C)(=O)=O)cc1 (stereo unspecified)	-	-	-	-
OCc1nc2ccccc2n1CC(O)Cn1ccc2ccccc21 (stereo unspecified)	-	-	-	-
CCn1c(CSc2nc3ccccc3s2)nc2ccccc21	-	-	-	-5.67
Cc1ccccc1NC1c2ccccc2C(=O)N1Cc1ccco1 (stereo unspecified)	-	-	-	-
Cc1ccc(-c2nn(-c3cc(Cl)ccc3[N+](=O)[O-])c(=O)c3ccccc23)cc1C	-	-	-	-4.6
Cc1ccc(/C(CSc2nccn2-c2ncc(C(F)(F)F)cc2Cl)=N\O)cc1	-	-	-	-6.2
CCN(CC)S(=O)(=O)c1ccc(-n2cnnn2)c(C)c1	-	-	-	-
Cc1ccccc1OCC(=O)N(Cc1nc(-c2ccccc2)no1)C(C)C	-	-	-	-4.3
O=C(Nc1nccs1)c1cccc(S(=O)(=O)N2CCOCC2)c1	-	-	-	-
CCN(CC)S(=O)(=O)c1cccc(C(=O)N[C@H](C(=O)NCc2ccccc2F)C(C)C)c1	-	-	-	-
CC(C)(C)n1ncc2c(=O)n(CC(=O)Nc3ccc(Cl)cc3)cnc21	-	-	-	-9.52
O=C1c2cccc3c(N4CCCCC4)ccc(c23)C(=O)N1c1ccccn1	-	126.3[fluorescence artefact?]	-	-6.92
CCCCOC(=O)c1c(C)oc2ccc(NS(=O)(=O)c3ccc4c5c(cccc35)C(=O)N4)cc12	-	-	-	-5.8
CN(C)C(=O)Cn1c(SCC(=O)Nc2ccc3c(c2)OCO3)nc2ccccc21	-	-	-	-
CC(=NCCN1CCN(C(=S)Nc2ccccc2)CC1)C1=C(O)CC(C)(C)CC1=O	-	-	-	-
SMILES	EphB4 ephrin blk	HIV Rev-RRE inh	hDAT+cocaine	Cav3 T inh
Cc1csc(NC(=O)c2sc3nc(-c4cccs4)ccc3c2N)n1	-	102[fluorescence artefact?]	-	-5.4
Cn1c(-c2sccc2OCc2ccccc2)n[nH]c1=S	-	-	-10.4	-
C/C(=N\NC(=O)c1ccccc1O)C1C(=O)c2ccccc2C1=O	-	-	-3.74	-7.19
O=c1oc2ccccc2cc1NCc1ccccc1O	-	-	-	-5.2
Cn1c2ccccc2c2cnn(CC(=O)O)c(=O)c21	-	-	-	-
O=C(NNC(=O)c1ccccc1Br)c1ccc(SCC2CCCO2)c([N+](=O)[O-])c1 (stereo unspecified)	-	-	-	-
O=C(CN(C1CCCCC1)S(=O)(=O)c1ccc(F)cc1)Nc1ccc2c(c1)OCO2	-	-	-	-5.56
Cc1ccc(-c2nc(CS(=O)CC(=O)NCc3ccc(Cl)cc3)c(C)o2)cc1 (stereo unspecified)	-	-	-	-6
COc1ccc(/C(C#N)=C/c2c(-c3ccc(Cl)cc3)nc3c(C)cccn23)cc1	-	-	-	-5.8
Cc1cc(C)c(C#N)c(Sc2nnnn2-c2ccccc2)n1	-	-	-	-
CCN(CC)S(=O)(=O)c1cccc(C(=O)N[C@H](C(=O)NCc2ccc(Cl)cc2)C(C)C)c1	-	-	-	-9.8
CCN1CCN(C(=O)CCCn2c(C)c3cnn(-c4ccccc4)c(=O)c3c2C)CC1	-	-	-	-
CCn1c(Cc2ccccc2)nnc1SCC(=O)Nc1nccs1	-	-	-	-
CC(C)Cn1cc(C(=O)N2CCN(c3ccccn3)CC2)c2c3ccccc3n(C)c2c1=O	-	-	-	-
O=C(NCc1cccc(Br)c1)C1CC2Cn3c(nc4ccccc43)C2N1c1ccccc1 (stereo unspecified)	.	.	-	-
O=C1c2cccc3c([N+](=O)[O-])ccc(c23)C(=O)N1c1nccs1	-	-	-	-
C=CCN1c2ccccc2[C@]23C[C@@H](C(=O)OC)N(C(=O)NCCC)C2=NC(C(=O)OC)=C(C(=O)OC)[C@H]13	.	.	-	-
Cc1ccccc1-n1nc2c(c1NC(=O)c1ccc(Br)o1)CSC2	-	-	-	-4.73
C/C(=N\NC(=O)CC1N=C(Cc2ccccc2)NNC1=O)c1ccc(Cl)cc1Cl (stereo unspecified)	-	-	-	-4.7
O=C(c1ccc(Br)o1)N1CCN(c2ccccn2)CC1	-	-	2.45	-
CCCSc1nnc(NC(=O)c2sc3nc(-c4cccs4)ccc3c2N)s1	-	105[fluorescence artefact?]	-	-9.9
O=C(Cc1cccs1)N1CCCC(c2nc3c(nnn3Cc3ccccc3Cl)c(=O)[nH]2)C1 (stereo unspecified)	-	-	-	-
O=C(NC(Cc1ccc(F)cc1)C(=O)O)c1ccccc1 (stereo unspecified)	-	-	-	-
O=C(CSc1nc2ccccc2o1)NC(=O)NCc1ccccc1	-	-	-	-6.5
CCOC(=O)c1[nH]c2cc(OC)c(OC)cc2c1NC(=O)CN1CCN(c2ccc(OC)cc2)C(C)C1 (stereo unspecified)	-	-	-	-5.4
SMILES	EphB4 ephrin blk	HIV Rev-RRE inh	hDAT+cocaine	Cav3 T inh
CCc1ccc(-c2nn(-c3cc(Cl)ccc3[N+](=O)[O-])c(=O)c3ccccc23)cc1	-	-	-	-3.6
O=C(CCC1COc2ccccc2O1)Nc1ccc(Cl)cn1 (stereo unspecified)	-	-	-	-5.9
CCOc1ccc(S(=O)(=O)Nc2ccc(F)cc2)c(C)c1C	-	-	-	-4.7
O=C(CCn1c(=O)[nH]c2ccsc2c1=O)NCCc1ccc(Cl)cc1	-	-	-	-
CC(C)(C)C(=O)N1CCN(c2c(Cl)cccc2[N+](=O)[O-])CC1	-	-	-	-
O=C(NNC(=O)c1cc(OCC(F)(F)F)ccc1OCC(F)(F)F)c1cccc(C(F)(F)F)c1	-	-	-	-8.97
N#Cc1ccccc1Sc1ccccc1C(=O)Nc1ccc(Br)cc1	-	-	.	.
O=C(NCc1ccc2c(c1)OCO2)c1cc(-c2ccccc2)on1	-	-	-	-4.6
N#Cc1c(-c2ccccc2)nc2n(-c3ccccc3)nc(C(=O)Nc3ccccc3)n2c1=O	-	-	-	-

Screens: PubChem BioAssay, several laboratories
